{"source": "paper PMC11561146", "about": "(Communications Biology, 2024)", "key": {"heme-PfHRP2 complex": {"tested_on": "heme-PfHRP2 complex", "assay": "Detection of AAS by UV-visible spectrophotometry", "format": "biochemical, Plasmodium falciparum", "details": "ART, 30 min"}, "[1]": {"assay": "Detection of ART activated species", "format": "biochemical", "details": "heme: ART or derivative 1:1.20, 30 min, reducing conditions", "in_short": "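Heme under reducing conditions was reacted with test compound for 30 min, with no protein. Mixtures were run on a C4 column at 1 mL/min using a 0.05% TFA water/acetonitrile gradient (A/B 63/37 to 52/48 over 15 min, then 15 min hold), with Soret detection at 410 nm. Free heme and AAS peaks were integrated, and AAS was given as a percentage of heme by AUC; mean ± SD, three independent experiments.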"}, "heme-BSA complex": {"target": "heme-BSA complex (Bos taurus, UniProt P02769)", "sequence (P02769 25-607, one chain of several)": "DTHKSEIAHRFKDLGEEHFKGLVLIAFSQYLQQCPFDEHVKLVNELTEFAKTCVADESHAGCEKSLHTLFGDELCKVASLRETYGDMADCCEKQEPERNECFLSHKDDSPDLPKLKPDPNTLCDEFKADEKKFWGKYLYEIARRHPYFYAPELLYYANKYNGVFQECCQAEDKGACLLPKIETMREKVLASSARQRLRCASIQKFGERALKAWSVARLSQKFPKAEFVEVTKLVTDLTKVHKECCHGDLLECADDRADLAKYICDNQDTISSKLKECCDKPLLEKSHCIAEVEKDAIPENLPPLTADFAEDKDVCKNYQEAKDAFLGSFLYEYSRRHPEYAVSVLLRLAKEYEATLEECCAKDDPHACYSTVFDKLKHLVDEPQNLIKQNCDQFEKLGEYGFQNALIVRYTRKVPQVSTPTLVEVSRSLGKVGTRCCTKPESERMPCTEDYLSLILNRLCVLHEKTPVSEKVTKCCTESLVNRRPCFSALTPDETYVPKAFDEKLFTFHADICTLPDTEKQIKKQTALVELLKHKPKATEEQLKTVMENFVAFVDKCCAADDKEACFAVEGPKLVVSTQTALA", "assay": "Detection of AAS by UV-visible spectrophotometry", "format": "biochemical", "details": "ART, 30 min", "in_short": "(§1)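 Purified recombinant protein (10 µM) is incubated for 1 h at room temperature with or without equimolar dithionite-reduced heme (or Zn-PPIX). It is then desalted on a G-25 spin column to remove unbound heme. The >5 kDa eluate is incubated with 200 µM ART or DOA for 30 min. Spectra are scanned at 250–700 nm for the Soret peak, with no-heme and no-ART controls.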"}, "heme-TrK13-R539T complex": {"tested_on": "heme-TrK13-R539T complex", "assay": "Detection of AAS by UV-visible spectrophotometry", "format": "biochemical, Plasmodium falciparum", "details": "200 µM ART, 30 min", "in_short": "as §1"}, "heme-bound TrK13-A578S": {"tested_on": "heme-bound TrK13-A578S", "assay": "Detection of AAS by UV-visible spectrophotometry", "format": "biochemical, Plasmodium falciparum", "details": "200 µM ART, 30 min", "in_short": "as §1"}, "heme-TrK13-C580Y complex": {"tested_on": "heme-TrK13-C580Y complex", "assay": "Detection of AAS by UV-visible spectrophotometry", "format": "biochemical, Plasmodium falciparum", "details": "200 µM ART, 30 min", "in_short": "as §1"}, "heme bound to TrK13-WT": {"tested_on": "heme bound to TrK13-WT", "assay": "Detection of AAS by HPLC, protein-bound heme after G-25 desalting", "format": "biochemical, Plasmodium falciparum", "details": "heme-TrK13 mixture desalted (G-25) before ART addition", "in_short": "(§2)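 Recombinant TrK13 protein (10 µM) was incubated with 60 µM reduced heme for 30 min at 37°C. Unbound heme was removed on a G-25 desalting column, then 72 µM test compound was added for another 30 min. Products were separated on a C4 column at 1 mL/min with 0.05% TFA water/acetonitrile (A/B 63/37 to 52/48 over 15 min, then 15 min hold). Detection was at 410 nm. AAS was expressed as a percentage of heme peak area (AUC); mean ± SD, three independent experiments.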"}, "heme-bound TrK13-WT": {"tested_on": "heme-bound TrK13-WT", "assay": "Detection of AAS by UV-visible spectrophotometry", "format": "biochemical, Plasmodium falciparum", "details": "for increase in the intensity of the 380 nm peak vs heme-bound protein without ART: 200 µM ART or DOA, 30 min, after G-25 desalting"}, "TrK13-WT [2]": {"target": "T1, TrK13-WT (Plasmodium falciparum, UniProt Q8IDQ2)", "T1 sequence (Q8IDQ2 189-726)": "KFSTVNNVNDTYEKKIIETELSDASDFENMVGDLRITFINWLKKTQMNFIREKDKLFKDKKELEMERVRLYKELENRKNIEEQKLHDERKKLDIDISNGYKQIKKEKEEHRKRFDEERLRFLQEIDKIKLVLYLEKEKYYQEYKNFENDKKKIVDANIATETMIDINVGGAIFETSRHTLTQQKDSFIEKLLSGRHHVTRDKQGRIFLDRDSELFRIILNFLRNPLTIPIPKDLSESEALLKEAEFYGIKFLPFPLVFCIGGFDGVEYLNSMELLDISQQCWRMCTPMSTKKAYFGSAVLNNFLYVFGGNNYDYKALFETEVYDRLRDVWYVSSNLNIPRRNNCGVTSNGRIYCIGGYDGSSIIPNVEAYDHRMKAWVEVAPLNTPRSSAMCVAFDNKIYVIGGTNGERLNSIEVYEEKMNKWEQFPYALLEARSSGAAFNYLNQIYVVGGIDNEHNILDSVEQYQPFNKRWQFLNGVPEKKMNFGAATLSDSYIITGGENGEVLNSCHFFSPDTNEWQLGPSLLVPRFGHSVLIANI", "assay": "UV-visible spectrophotometry of heme binding"}, "[3]": {"tested_on": "heme bound to TrK13-R539T", "assay": "Detection of AAS by HPLC, protein-bound heme after G-25 desalting", "format": "biochemical, Plasmodium falciparum", "details": "heme-TrK13 mixture desalted (G-25) before ART addition", "in_short": "as §2"}, "[4]": {"tested_on": "recombinant TrK13-WT protein", "assay": "UV-visible spectrophotometry of TrK13-WT with metal salts", "format": "binding, Plasmodium falciparum", "details": "TrK13-WT 5 μM, metal salt 500 μM (100-times molar excess)"}, "[5]": {"tested_on": "recombinant TrK13-WT protein", "assay": "Ferene S colorimetric assay of iron binding", "design": "species or system Plasmodium falciparum", "details": "TrK13-WT 5 μM, 30-times molar excess (150 μM) FAS, G-25 desalted"}, "[6]": {"tested_on": "TrK13-QNG (E688Q-E691N-H697G)", "assay": "Ferene S colorimetric assay of iron binding", "design": "species or system Plasmodium falciparum", "details": "Ferene S assay with FAS"}, "TrK13-WT [7]": {"target": "T1, TrK13-WT", "format": "binding", "details": "TrK13-WT 10 µM, 10-fold molar excess of competitor", "in_short": "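TrK13-WT (10 µM) was preincubated for 1 h at RT with 100 µM reduced heme or a heme analog. Hemin-agarose beads (50% v/v suspension) were then added for 1 h at RT, rotating, in MOPS pH 7.4. Beads were washed five times with MOPS. Bound protein was eluted in Laemmli buffer and resolved by SDS-PAGE with Coomassie staining. Band pixel intensity was expressed relative to the no-competitor band, set as 100%.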"}, "TrK13-R539T": {"target": "T2, TrK13-R539T (Plasmodium falciparum, UniProt Q8IDQ2, R539T)", "T2 sequence (Q8IDQ2 189-726 R539T)": "T1 sequence (Q8IDQ2 189-726)", "assay": "Tryptophan fluorescence quenching by heme", "format": "binding"}, "TrK13-WT [8]": {"target": "T1, TrK13-WT", "assay": "Tryptophan fluorescence quenching by heme", "format": "binding"}, "TrK13-C580Y": {"target": "T3, TrK13-C580Y (Plasmodium falciparum, UniProt Q8IDQ2, C580Y)", "T3 sequence (Q8IDQ2 189-726 C580Y)": "T1 sequence (Q8IDQ2 189-726)", "assay": "Tryptophan fluorescence quenching by heme", "format": "binding"}, "TrK13-A578S": {"target": "T4, TrK13-A578S (Plasmodium falciparum, UniProt Q8IDQ2, A578S)", "T4 sequence (Q8IDQ2 189-726 A578S)": "T1 sequence (Q8IDQ2 189-726)", "assay": "Tryptophan fluorescence quenching by heme", "format": "binding"}, "[9]": {"details": "protein 10 µM, heme 0–5 µM, excitation 295 nm"}, "[10]": {"details": "tryptophan fluorescence quenching"}}, "note": "Entries after “also recorded” stand apart in the source; their conditions may differ.", "data": [{"smiles": "C[C@@H]1CC[C@H]2[C@@H](C)C(=O)O[C@@H]3O[C@@]4(C)CC[C@@H]1[C@]32OO4", "note": "[ART, artemisinin]", "values": [{"measurement": "AAS formation (peak absorbance at 380 nm)", "setting": "heme-PfHRP2 complex", "value": "no AAS formation"}, {"measurement": "AAS peaks in the HPLC chromatogram at 410 nm", "setting": "[1]", "value": "additional peaks"}, {"measurement": "AAS formation (peak absorbance at 380 nm)", "setting": "heme-BSA complex", "value": "no AAS formation"}, {"measurement": "increase in peak intensity at 380 nm", "setting": "heme-TrK13-R539T complex", "value": "barely detectable increase"}, {"measurement": "increase in peak intensity at 380 nm", "setting": "heme-bound TrK13-A578S", "value": "~ 176%"}, {"measurement": "increase in peak intensity at 380 nm", "setting": "heme-TrK13-C580Y complex", "value": "barely detectable increase"}, {"measurement": "Percentage of AAS versus heme (area under the curve)", "setting": "heme bound to TrK13-WT", "value": "~ 50%"}, {"measurement": "increase in the intensity of the 380 nm peak vs heme-bound protein without ART", "setting": "heme-bound TrK13-WT", "value": "~ 42%"}, {"measurement": "increment in the 380 nm absorbance peak after addition of ART", "setting": "heme-bound TrK13-WT; Fe^3+ hemin not pre-reduced to Fe^2+ heme", "value": "No increment"}, {"measurement": "changes in the spectral profile of TrK13-WT at 250–700 nm (direct interaction)", "setting": "TrK13-WT [2]; TrK13-WT 10 µM with excess (200 µM) ART, no heme", "value": "no visible changes"}, {"measurement": "Percentage of AAS versus heme (area under the curve)", "setting": "[3]", "value": "~ 30%"}]}, {"smiles": "C[C@H]1[C@@H](O)O[C@@H]2O[C@@]3(C)CC[C@H]4[C@H](C)CC[C@@H]1[C@@]24OO3", "note": "[DHA, dihydroartemisinin]", "values": [{"measurement": "AAS peaks in the HPLC chromatogram at 410 nm", "setting": "[1]", "value": "additional peaks"}]}, {"smiles": "C[C@@H]1CC[C@H]2[C@@H](C)C(=O)O[C@@H]3O[C@@]4(C)CC[C@@H]1[C@]32O4", "note": "[DOA, deoxyartemisinin]", "values": [{"measurement": "increase in the intensity of the 380 nm peak vs heme-bound protein without ART", "setting": "heme-bound TrK13-WT", "value": "no increase; also recorded: no hyperchromic shift"}]}, {"smiles": "O=S(=O)([O-])[O-].O=S(=O)([O-])[O-].[Fe+2].[NH4+].[NH4+]", "note": "[FAS, ferrous ammonium sulfate]", "values": [{"measurement": "increase in the absorbance of TrK13-WT at 280 nm relative to TrK13-WT alone (no salts)", "setting": "[4]", "value": 5.82, "unit": "times"}, {"measurement": "increase in the absorbance at 595 nm in the eluate vs FAS alone or TrK13-WT alone controls", "setting": "[5]", "value": "Approximately 10 fold"}, {"measurement": "reduction in absorbance at 595 nm in TrK13-QNG compared to TrK13-WT", "setting": "[6]", "value": "~ 33%"}]}, {"smiles": "O=S(=O)([O-])[O-].O=S(=O)([O-])[O-].[Fe+3].[NH4+]", "note": "[FES, ferric ammonium sulfate]", "values": [{"measurement": "increase in the absorbance of TrK13-WT at 280 nm relative to TrK13-WT alone (no salts)", "setting": "[4]", "value": 12.84, "unit": "times"}]}, {"smiles": "C=CC1=C(C)c2cc3[nH]c(cc4nc(cc5[nH]c(cc1n2)c(C)c5CCC(=O)O)C(CCC(=O)O)=C4C)c(C)c3C=C", "note": "[PPIX, protoporphyrin IX]", "values": [{"measurement": "inhibition of TrK13-WT binding to hemin-agarose beads", "setting": "TrK13-WT [7]", "value": "~ 50%"}]}, {"smiles": "C=CC1=C(C)c2cc3[n-]c(cc4[n-]c(cc5nc(cc1n2)C(C)=C5C=C)c(C)c4CCC(=O)O)c(CCC(=O)O)c3C.[Zn+2]", "note": "[Zn-PPIX]", "values": [{"measurement": "increase in absorbance at 380 nm on ART addition, Zn-PPIX instead of heme", "setting": "heme-bound TrK13-WT; TrK13-WT with Zn-PPIX, then ART", "value": "no increase"}, {"measurement": "inhibition of TrK13-WT binding to hemin-agarose beads", "setting": "TrK13-WT [7]", "value": "~ 65%"}]}, {"smiles": "C=CC1=C(C)c2cc3[nH]c(cc4nc(cc5[nH]c(cc1n2)c(C)c5C=C)C(C)=C4CCC(=O)O)c(CCC(=O)O)c3C.[Fe+3]", "note": "[heme, ferrous protoporphyrin IX]", "values": [{"measurement": "Stern-Volmer quenching constant (KSV)", "setting": "TrK13-R539T; [9]", "value": 1.17, "unit": "µM⁻¹"}, {"measurement": "Association constant (Ka)", "setting": "TrK13-R539T; [10]", "value": 7.86, "unit": "E + 07 M^-1"}, {"measurement": "Stern-Volmer quenching constant (KSV)", "setting": "TrK13-WT [8]; [9]", "value": 0.59, "unit": "µM⁻¹"}, {"measurement": "Association constant (Ka)", "setting": "TrK13-WT [8]; [10]", "value": 1.35, "unit": "E + 11 M^-1"}, {"measurement": "Stern-Volmer quenching constant (KSV)", "setting": "TrK13-C580Y; [9]", "value": 1.75, "unit": "µM⁻¹"}, {"measurement": "Association constant (Ka)", "setting": "TrK13-C580Y; [10]", "value": 1.47, "unit": "E + 07 M^-1"}, {"measurement": "Stern-Volmer quenching constant (KSV)", "setting": "TrK13-A578S; [9]", "value": 0.66, "unit": "µM⁻¹"}, {"measurement": "Association constant (Ka)", "setting": "TrK13-A578S; [10]", "value": 2.88, "unit": "E + 11 M^-1"}, {"measurement": "Kd", "setting": "TrK13-WT [2]; read-out: Kd (double reciprocal plot of 1/ΔA versus 1/[heme]), TrK13-WT 10 µM titrated with heme 0-26 µM, G25 desalted", "value": "36.22 ± 0.1", "unit": "nM"}]}]}
